According to ChEMBL document CHEMBL1126653, “Structure-function studies of amphiphilic antibacterial peptides” (1993):
Values after ≈ are worked out from the molar mass of the structure shown. Peptide text beside a SMILES is read from it.

Tests used:
Escherichia coli = assay: Compound tested for in vitro susceptibility against ATCC strain 25922 of Escherichia coli; type: functional; details: ATCC25922
Outline: (§1)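 Microbroth dilution in Tryptic Soy Broth; inoculum 5×10^5 CFU/mL; plates incubated at 37 °C for 18-20 h; value reported as minimal inhibitory concentration (µg/mL).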

Pseudomonas aeruginosa [1] = assay: Compound tested for in vitro susceptibility against ATCC strain 27853 of Pseudomonas aeruginosa; type: functional; details: ATCC 27853; outline: as §1
Staphylococcus aureus [2] = assay: Compound tested for in vitro susceptibility against ATCC strain 29213 of Staphylococcus aureus; type: functional; outline: as §1
Enterobacter cloacae [3] = assay: Compound tested for the antimicrobial activity against Enterobacter cloacae; type: functional; outline: as §1
Enterobacter cloacae [4] = assay: Compound tested for the antimicrobial activity against Enterobacter cloacae ROS; type: functional
Outline: (§2)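 MIC by microbroth dilution in Tryptic Soy Broth; inoculum 5×10^5 CFU/mL; plates incubated 18-20 h at 37 °C; assay pH approximately 7.4.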

[5] = Hemolytic activity towards human erythrocytes is evaluated for magainin 2 at peptide concentration of 100 µg/mL; type: functional
Outline: (§3)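 Washed human erythrocytes from healthy volunteers (3 mL packed cells, PBS pH 7.4 washes, diluted to 20 mL) exposed to peptide in PBS at 25-200 µg/mL, 30 min at 37 °C; supernatant absorbance at 576 nm after centrifugation; 0.1% Triton X-100 taken as 100% hemolysis; duplicates.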

[6] = Hemolytic activity towards human erythrocytes is evaluated for magainin 2 at peptide concentration of 200 µg/mL; type: functional; outline: as §3
[7] = Hemolytic activity towards human erythrocytes is evaluated for magainin 2 at peptide concentration of 25 ug/mL; type: functional; outline: as §3
[8] = Hemolytic activity towards human erythrocytes is evaluated for magainin 2 at peptide concentration of 50 µg/mL; type: functional; outline: as §3
Klebsiella pneumoniae = assay: Compound tested for the antimicrobial activity against Klebsiella pneumoniae; type: functional; outline: as §2
Pseudomonas aeruginosa [9] = assay: Compound tested for the antimicrobial activity against Pseudomonas aeruginosa strain 8; type: functional; outline: as §1
Pseudomonas aeruginosa [10] = assay: Compound tested for the antimicrobial activity against Pseudomonas aeruginosa strain 9; type: functional; outline: as §1
Pseudomonas aeruginosa [11] = assay: Compound tested for the antimicrobial activity against Pseudomonas aeruginosa strain ATCC 25916; type: functional; outline: as §1
Proteus mirabilis = assay: Compound tested for the antimicrobial activity against Proteus mirabilis; type: functional; outline: as §1
Pseudomonas aeruginosa [12] = assay: Compound tested for the antimicrobial activity against Pseudomonas aeruginosa strain 1; type: functional; outline: as §1
Pseudomonas aeruginosa [13] = assay: Compound tested for the antimicrobial activity against Pseudomonas aeruginosa strain 10; type: functional; outline: as §1
Pseudomonas aeruginosa [14] = assay: Compound tested for the antimicrobial activity against Pseudomonas aeruginosa strain 11; type: functional; outline: as §1
Pseudomonas aeruginosa [15] = assay: Compound tested for the antimicrobial activity against Pseudomonas aeruginosa strain 2; type: functional; outline: as §1
Pseudomonas aeruginosa [16] = assay: Compound tested for the antimicrobial activity against Pseudomonas aeruginosa strain 3; type: functional; outline: as §1
Pseudomonas aeruginosa [17] = assay: Compound tested for the antimicrobial activity against Pseudomonas aeruginosa strain 4; type: functional; outline: as §1
Pseudomonas aeruginosa [18] = assay: Compound tested for the antimicrobial activity against Pseudomonas aeruginosa strain 5; type: functional; outline: as §1
Pseudomonas aeruginosa [19] = assay: Compound tested for the antimicrobial activity against Pseudomonas aeruginosa strain 6; type: functional; outline: as §1
Pseudomonas aeruginosa [20] = assay: Compound tested for the antimicrobial activity against Pseudomonas aeruginosa strain 7; type: functional; outline: as §1
[21] = tested on: Salmonella enterica subsp. enterica serovar Anatum; assay: Compound tested for the antimicrobial activity against S. a natum; type: functional, salmoneila onotum; outline: as §1
Staphylococcus aureus [22] = assay: Compound tested for the activity against Staphylococcus aureus strain 4; type: functional; outline: as §1
Staphylococcus aureus [23] = assay: Compound tested for the activity against Staphylococcus aureus strain 5; type: functional; outline: as §1
Staphylococcus aureus [24] = assay: Compound tested for the activity against Staphylococcus aureus strain 6; type: functional; outline: as §1
Staphylococcus aureus [25] = assay: Compound tested for the activity against Staphylococcus aureus strain 7; type: functional; outline: as §1
Staphylococcus aureus [26] = assay: Compound tested for the activity against Staphylococcus aureus strain 8; type: functional; outline: as §1
Staphylococcus aureus [27] = assay: Compound tested for the activity against Staphylococcus aureus strain 9; type: functional; outline: as §1
Staphylococcus aureus [28] = assay: Compound tested for the activity against Staphylococcus aureus strain ATCC 28953; type: functional; outline: as §1
Shigella flexneri = assay: Compound tested for the antimicrobial activity against Shigella flexneri; type: functional; outline: as §2
Staphylococcus aureus [29] = assay: Compound tested for the activity against Staphylococcus aureus strain 1; type: functional; outline: as §1
Staphylococcus aureus [30] = assay: Compound tested for the activity against Staphylococcus aureus strain 10; type: functional; outline: as §1
Staphylococcus aureus [31] = assay: Compound tested for the activity against Staphylococcus aureus strain 11; type: functional; outline: as §1
Staphylococcus aureus [32] = assay: Compound tested for the activity against Staphylococcus aureus strain 2; type: functional; outline: as §1
Staphylococcus aureus [33] = assay: Compound tested for the activity against Staphylococcus aureus strain 3; type: functional; outline: as §1
[34] = tested on: Acinetobacter calcoaceticus subsp. anitratus; assay: Compound tested for the antimicrobial activity against Acinetobacter anitratus; type: functional, aeinetobacter anitrotap; outline: as §2

SMILES	MIC (Escherichia coli) [µg/mL]	MIC (Pseudomonas aeruginosa [1]) [µg/mL]	MIC (Staphylococcus aureus [2]) [µg/mL]	MIC (Enterobacter cloacae [3]) [µg/mL]	MIC (Enterobacter cloacae [4]) [µg/mL]	Hemolysis [5] [%]	Hemolysis [6] [%]	Hemolysis [7] [%]	Hemolysis [8] [%]	MIC (Klebsiella pneumoniae) [µg/mL]	MIC (Pseudomonas aeruginosa [9]) [µg/mL]	MIC (Pseudomonas aeruginosa [10]) [µg/mL]	MIC (Pseudomonas aeruginosa [11]) [µg/mL]	MIC (Proteus mirabilis) [µg/mL]	MIC (Pseudomonas aeruginosa [12]) [µg/mL]	MIC (Pseudomonas aeruginosa [13]) [µg/mL]	MIC (Pseudomonas aeruginosa [14]) [µg/mL]	MIC (Pseudomonas aeruginosa [15]) [µg/mL]	MIC (Pseudomonas aeruginosa [16]) [µg/mL]	MIC (Pseudomonas aeruginosa [17]) [µg/mL]	other results
NCCCC[C@H](NC(=O)[C@H](CCCCN)NC(=O)[C@H](Cc1c[nH]c2ccccc12)NC(=O)[C@H](Cc1c[nH]c2ccccc12)NC(=O)[C@H](CCCCN)NC(=O)[C@H](Cc1c[nH]c2ccccc12)NC(=O)[C@H](Cc1c[nH]c2ccccc12)NC(=O)[C@H](CCCCN)NC(=O)[C@@H](N)CCCCN)C(=O)N[C@@H](Cc1c[nH]c2ccccc12)C(=O)O (H-KKWWKWWKKW-OH)	50 (≈ 31.4 µM)	50 (≈ 31.4 µM)	12.5 (≈ 7.86 µM)																		
CC(C)C[C@H](NC(=O)[C@H](C)NC(=O)[C@H](CCCCN)NC(=O)[C@H](C)NC(=O)[C@H](CC(C)C)NC(=O)[C@H](CCCCN)NC(=O)[C@H](C)NC(=O)[C@H](CC(C)C)NC(=O)[C@H](CCCCN)NC(=O)[C@H](CCCCN)NC(=O)[C@H](C)NC(=O)[C@H](CC(C)C)NC(=O)[C@H](CCCCN)NC(=O)[C@H](CCCCN)NC(=O)[C@H](C)NC(=O)[C@H](CC(C)C)NC(=O)[C@@H](N)CCCCN)C(=O)O (H-KLAKKLAKKLAKLAKAL-OH)	25 (≈ 13.6 µM)	50 (≈ 27.2 µM)	200 (≈ 109 µM)																		
CC(C)C[C@H](NC(=O)[C@H](CCCCN)NC(=O)[C@H](CC(C)C)NC(=O)[C@H](Cc1ccccc1)NC(=O)[C@H](CCCCN)NC(=O)[C@H](CCCCN)NC(=O)[C@H](C)NC(=O)[C@H](Cc1ccccc1)NC(=O)[C@H](CCCCN)NC(=O)[C@H](CCCCN)NC(=O)[C@H](Cc1ccccc1)NC(=O)[C@H](CC(C)C)NC(=O)[C@@H](N)CCCCN)C(=O)N[C@@H](Cc1ccccc1)C(=O)N[C@@H](CCCCN)C(=O)N[C@@H](C)C(=O)N[C@@H](Cc1c[nH]c2ccccc12)C(=O)O (H-KLFKKFAKKFLKLFKAW-OH)	6.25 (≈ 2.88 µM)	12.5 (≈ 5.76 µM)		6.25 (≈ 2.88 µM)	12.5 (≈ 5.76 µM)	26	40	5	15	12.5 (≈ 5.76 µM)	12.5 (≈ 5.76 µM)	> 100	3.12 (≈ 1.44 µM)	> 100	6.25 (≈ 2.88 µM)	50 (≈ 23 µM)	25 (≈ 11.5 µM)	12.5 (≈ 5.76 µM)	6.25 (≈ 2.88 µM)	12.5 (≈ 5.76 µM)	MIC (Pseudomonas aeruginosa [18]): 12.5 µg/mL (≈ 5.76 µM); MIC (Pseudomonas aeruginosa [19]): 25 µg/mL (≈ 11.5 µM); MIC (Pseudomonas aeruginosa [20]): 6.25 µg/mL (≈ 2.88 µM); MIC [21]: 12.5 µg/mL (≈ 5.76 µM); MIC (Staphylococcus aureus [22]): 25 µg/mL (≈ 11.5 µM); MIC (Staphylococcus aureus [23]): 50 µg/mL (≈ 23 µM); MIC (Staphylococcus aureus [24]): 25 µg/mL (≈ 11.5 µM); MIC (Staphylococcus aureus [25]): 25 µg/mL (≈ 11.5 µM); MIC (Staphylococcus aureus [26]): 25 µg/mL (≈ 11.5 µM); MIC (Staphylococcus aureus [27]): 50 µg/mL (≈ 23 µM); MIC (Staphylococcus aureus [28]): 25 µg/mL (≈ 11.5 µM); MIC (Shigella flexneri): 3.12 µg/mL (≈ 1.44 µM); MIC (Staphylococcus aureus [29]): 3.12 µg/mL (≈ 1.44 µM); MIC (Staphylococcus aureus [30]): 25 µg/mL (≈ 11.5 µM); MIC (Staphylococcus aureus [31]): 25 µg/mL (≈ 11.5 µM); MIC (Staphylococcus aureus [32]): 25 µg/mL (≈ 11.5 µM); MIC (Staphylococcus aureus [33]): 25 µg/mL (≈ 11.5 µM); MIC [34]: 6.25 µg/mL (≈ 2.88 µM)
CC(C)C[C@H](NC(=O)[C@H](CCCCN)NC(=O)[C@H](CC(C)C)NC(=O)[C@H](Cc1c[nH]c2ccccc12)NC(=O)[C@H](CCCCN)NC(=O)[C@H](CCCCN)NC(=O)[C@H](C)NC(=O)[C@H](Cc1c[nH]c2ccccc12)NC(=O)[C@H](CCCCN)NC(=O)[C@H](CCCCN)NC(=O)[C@H](Cc1c[nH]c2ccccc12)NC(=O)[C@H](CC(C)C)NC(=O)[C@@H](N)CCCCN)C(=O)N[C@@H](Cc1c[nH]c2ccccc12)C(=O)N[C@@H](CCCCN)C(=O)N[C@@H](C)C(=O)N[C@@H](Cc1c[nH]c2ccccc12)C(=O)O (H-KLWKKWAKKWLKLWKAW-OH)	6.25 (≈ 2.68 µM)	3.12 (≈ 1.34 µM)	50 (≈ 21.5 µM)	< 0.39	25 (≈ 10.7 µM)	31	55	10	18	12.5 (≈ 5.37 µM)	12.5 (≈ 5.37 µM)	> 100	3.12 (≈ 1.34 µM)	> 100	6.25 (≈ 2.68 µM)	25 (≈ 10.7 µM)	> 100	3.12 (≈ 1.34 µM)	12.5 (≈ 5.37 µM)	12.5 (≈ 5.37 µM)	MIC (Pseudomonas aeruginosa [18]): 12.5 µg/mL (≈ 5.37 µM); MIC (Pseudomonas aeruginosa [19]): > 100 µg/mL; MIC (Pseudomonas aeruginosa [20]): 12.5 µg/mL (≈ 5.37 µM); MIC [21]: 12.5 µg/mL (≈ 5.37 µM); MIC (Staphylococcus aureus [22]): 12.5 µg/mL (≈ 5.37 µM); MIC (Staphylococcus aureus [23]): 12.5 µg/mL (≈ 5.37 µM); MIC (Staphylococcus aureus [24]): 12.5 µg/mL (≈ 5.37 µM); MIC (Staphylococcus aureus [25]): 25 µg/mL (≈ 10.7 µM); MIC (Staphylococcus aureus [26]): 25 µg/mL (≈ 10.7 µM); MIC (Staphylococcus aureus [27]): 25 µg/mL (≈ 10.7 µM); MIC (Staphylococcus aureus [28]): 25 µg/mL (≈ 10.7 µM); MIC (Shigella flexneri): 3.12 µg/mL (≈ 1.34 µM); MIC (Staphylococcus aureus [29]): 12.5 µg/mL (≈ 5.37 µM); MIC (Staphylococcus aureus [30]): 25 µg/mL (≈ 10.7 µM); MIC (Staphylococcus aureus [31]): 25 µg/mL (≈ 10.7 µM); MIC (Staphylococcus aureus [32]): 6.25 µg/mL (≈ 2.68 µM); MIC (Staphylococcus aureus [33]): 25 µg/mL (≈ 10.7 µM); MIC [34]: 3.12 µg/mL (≈ 1.34 µM)
CC(C)C[C@H](NC(=O)[C@H](CCCCN)NC(=O)[C@H](CCCCN)NC(=O)[C@H](Cc1c[nH]c2ccccc12)NC(=O)[C@@H](N)CCCCN)C(=O)N[C@@H](C)C(=O)N[C@@H](CCCCN)C(=O)N[C@@H](CCCCN)C(=O)N[C@@H](Cc1c[nH]c2ccccc12)C(=O)O (H-KWKKLAKKW-OH)	25 (≈ 20.6 µM)	12.5 (≈ 10.3 µM)	25 (≈ 20.6 µM)			0	0	0	0												
